Target: T1, Gonadotropin-releasing hormone receptor (Homo sapiens, UniProt P30968)
T1 sequence (P30968 whole entry): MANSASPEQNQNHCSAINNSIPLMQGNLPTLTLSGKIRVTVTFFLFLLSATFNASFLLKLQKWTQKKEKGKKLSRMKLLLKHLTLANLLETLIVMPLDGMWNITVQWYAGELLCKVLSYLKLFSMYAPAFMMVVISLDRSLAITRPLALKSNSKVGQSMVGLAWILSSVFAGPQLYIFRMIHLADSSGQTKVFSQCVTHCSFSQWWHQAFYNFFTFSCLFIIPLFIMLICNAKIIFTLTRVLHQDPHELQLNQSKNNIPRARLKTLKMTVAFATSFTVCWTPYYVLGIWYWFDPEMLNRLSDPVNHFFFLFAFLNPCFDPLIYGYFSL
Test: The Compound was tested for the concentration to inhibit 50% of [125 I ]leuprorelin binding to the cloned human Leutinizing releasing hormone receptor (LHRH) receptor.
Method in brief: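 Membranes from CHO cells stably expressing cloned human LHRH receptor (0.2 mg/mL) incubated with [125I]leuprorelin (0.15 nM) and graded compound in Tris/EDTA/BSA buffer with protease inhibitors, pH 7.5, 60 min at 25 °C. Filtration on PEI-coated glass fiber, gamma counting. Nonspecific binding with 1 µM unlabeled leuprorelin. IC50 from pseudo-Hill fit. Means of ≥3 determinations.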

IC50: 4 nM
SMILES: CCOC(=O)c1cn(Cc2c(F)cccc2F)c2sc(-c3ccc(N)cc3)c(CN(C)Cc3ccccc3)c2c1=O

Source: ChEMBL document CHEMBL1131311, “Discovery of a novel, potent, and orally active nonpeptide antagonist of the human luteinizing hormone-releasing hormone (LHRH) receptor” (J Med Chem, 1998)
